Jurkat tox 60K – reduces viability or proliferation of Jurkat cells; Jurkat E6.1 viability, ATP luminescence, 48 h; inhibition, % at 4 µM; 56,000 compounds, 1.2% hits; AID 463;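 active means inhibition above the mean inhibition of all tested compounds plus 3 SD, cut at about 28% in these data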
Fibroblast inh – blocks proliferation of human lung fibroblasts | 85,000 compounds, 1.1% hits | LL 47 human lung fibroblast viability, ATP luminescence; stronger effect = lower value | viability, % at 10 µM;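 active means viability at or below 50% in the single dose screen; inactive means viability above 50%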;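 further: compound exposure lasted 72 h before the ATP readout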
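test system = LL 47 human lung fibroblasts | amount = 1,150 fibroblasts seeded per well | medium = 15% FBS in IMEM | times = overnight cell rest, 72 h compound treatment at 37 °C | measured by = CellTiter-Glo luminescence measuring cellular ATP | read-out = viability percentage against median untreated-cell control | benchmarks = cell-only wells, no compound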
E coli WT exp – growth inhibitors of E. coli BW25113 wild type. growth inhibition, % at 100 µM. 98,000 compounds, 0.15% hits. OD600 absorbance. AID 710;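 active means growth inhibition above about 50% at one test dose, limit read from the data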;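 further: growth measured after 20 h incubation at 37 °C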
Ecoli tolC – E. coli tolC mutant growth inhibition | E. coli BW25113 tolC mutant growth, OD615 | growth inhibition, % at 10 µM (by protocol) | AID 573 | 65,000 compounds, 2.2% hits;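 active means growth inhibition at or above a cutoff equal to the mean over every tested compound plus 3 SD, cut at about 60% in these data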;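 further: growth measured after 20 h incubation at 37 °C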
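Test system: E. coli BW25113 ΔtolC::kan bacteria | Medium: Kanamycin-containing LB broth (50 µg/mL) | Dosing: One dose of 10 µM final | Times: 20 h incubation with compound, 37 °C | Detection: Optical density read at 615 nm | Read-out basis: Percent growth inhibition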
HUVEC prolif 384 – inhibitors of human endothelial cell proliferation; HUVEC proliferation, CellTiter-Glo luminescence, 72 h; stronger effect = lower value; viability, % at 10 µM (by protocol); 86,000 compounds, 1.1% hits; AID 648;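 active means viability at or below 30%; inactive means viability above 30%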
H69AR inhibit – growth inhibitors of human H69AR lung tumor cells; H69AR lung tumor viability, ATP luminescence, 72 h; stronger effect = lower value; viability, % at 10 µM; 85,000 compounds, 6% hits;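 active means viability at or below 40%; inactive means viability above 40%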;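 further: multidrug resistant small cell line overexpressing MRP-1 efflux transporter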
Numbers stand for hits; n = inactive; x = not tested or not shown. The list is not random: actives were taken first. Their share in the collection is about 6.4%.

SMILES | Jurkat tox 60K | Fibroblast inh | E coli WT exp | Ecoli tolC | HUVEC prolif 384 | H69AR inhibit
O=C(COC(=O)c1ccc(=O)n(Cc2ccccc2)n1)Nc1ccc2c(c1)OCCO2 | n | n | n | n | n | n
O=C(c1ccc2ccccc2n1)N1CCN(c2ccccc2O)CC1 | x | n | n | x | n | n
CCOC(=O)c1ccc2nc(NC(NC(C)=O)(C(=O)OC)C(F)(F)F)sc2c1 (configuration not stated) | x | x | n | n | x | x
CN(c1ccc(Cl)cc1)c1cc(=O)n(C)c2ccccc12 | n | n | n | n | n | n
O=C(Cn1c2c(c(-c3ccccc3)cc1=O)CCCC2)N1CCCCCC1 | n | n | x | 100.0 | n | n
CCOC(=O)c1cccc(NC(=O)CSc2nc3ccccc3c(=O)n2CCOC)c1 | n | n | n | n | n | n
CCOC(=O)c1ccc(CSc2nnc(N)s2)cc1 | n | n | n | n | n | n
CC(C)Oc1cc(O)c2c(=O)c(-c3ccc(O)cc3)coc2c1 | 98.8 | n | n | n | n | 11.1
C/C(CC1CC(COCCC(C)C)OC1=O)=N\NC(N)=S (configuration not stated) | x | x | n | x | x | x
CCc1c(O)cc2n(c1=O)-c1ccc(Cl)cc1C2(C)C | x | n | x | x | n | n
CCN(CC)S(=O)(=O)c1ccc(-c2nnc(SCc3nnc(-c4ccc(C)cc4)o3)n2CC)cc1 | x | n | n | x | n | n
CCCCC1(O)CC(C(F)(F)F)=NN1C(=O)COc1ccccc1 (configuration not stated) | x | n | x | x | n | n
CC(Oc1ccc(-c2ccccc2)c(F)c1)c1ccn(S(=O)(=O)c2ccc(Cl)cc2)n1 (configuration not stated) | x | x | n | x | x | x
CCOC(=O)CSC1=C(C#N)C(c2ccccc2OCC)C(C#N)C(=O)N1 (configuration not stated) | n | n | n | n | n | 27.3
C=CCn1c(N)c(C(=O)NCC2CCCO2)c2nc3ccccc3nc21 (configuration not stated) | n | n | n | n | n | n
CCOc1ccccc1C(=O)Nc1cc(Cl)ccc1O | n | n | n | 100 | n | 30
CCNc1ccc(Br)cc(C(=O)/C=C/c2ccc(Cl)cc2Cl)c1=O | x | n | x | x | 21 | 0.4
Fc1ccc(CSc2nncn2NCc2ccc3c(c2)OCO3)cc1 | n | x | n | n | n | n
COc1ccc(-c2nn(-c3ccccc3)cc2C(=O)N2CCOCC2)cc1 | n | n | n | n | n | n
COc1ccc(-n2nnnc2SCC(=O)Nc2ccc3c(c2)OCCO3)cc1OC | n | n | n | n | n | 21
Nc1c(C(=O)NCc2ccc(F)cc2)c2nc3ccccc3nc2n1CCCN1CCOCC1 | x | n | n | x | 5.1 | 1.2
CCOC(=O)/C(C#N)=C1/C=CN(c2ccccc2)C=N1 | x | n | n | n | n | 39
O=C(c1ccccc1Oc1nnnn1-c1ccccc1)N1CCOCC1 | n | n | n | n | n | n
O=C(O)CC1CCS(=O)(=O)C1 (configuration not stated) | n | n | n | n | n | n
O=C1NC(c2ccc3c(c2)OCO3)Nc2ccccc21 (configuration not stated) | n | n | n | n | n | 27.1
SMILES | Jurkat tox 60K | Fibroblast inh | E coli WT exp | Ecoli tolC | HUVEC prolif 384 | H69AR inhibit
COc1cccc(Nc2nc(-c3ccc4c(c3)OCCO4)cs2)c1 | x | n | n | x | n | 37
CCCCc1nnc(NC(=O)C(C)Sc2nc(C)cc(=O)[nH]2)s1 (configuration not stated) | x | n | n | x | n | n
Cc1onc(-c2c(F)cccc2Cl)c1C(=O)N1CCc2ccccc21 | x | n | n | x | n | 30.2
Cc1csc(SCC(=O)Nc2sc3c(c2C#N)CCC3)n1 | x | n | n | x | n | 31.6
CCn1c2ccccc2c2cc(/C(C)=N/O)ccc21 | x | x | n | x | x | x
N#Cc1c(C(F)(F)F)cc(C2CC2)[nH]c1=O | n | n | n | n | n | n
CCCCCc1nc2ccccc2c(=O)n1NC(=O)c1c(O)c2cccc3c2n(c1=O)CCC3 | x | n | x | x | n | 27.3
Cc1c(Cl)cccc1NC(=S)NNc1ncc(C(F)(F)F)cc1Cl | x | n | n | x | n | 16
CC(C)(c1ccccc1)c1ccc(OCCCNCCO)cc1 | x | n | n | x | 25.6 | 0.9
COc1ccc(Cn2c(-c3ccc(OC)cc3)nc3ccccc32)cc1 | x | n | x | x | n | n
COc1cc(C(=O)N2CCN(c3ccc(C)cc3C)CC2)cc(OC)c1OC | 90.8 | n | n | n | n | 19.1
Cc1cccc(N2C(N)=C(C#N)C(C#N)(C#N)C2c2ccccc2)c1 (configuration not stated) | n | n | n | 100 | n | n
CC(C)COc1cccc(C(=O)Nc2ccc(S(=O)(=O)N3CCOCC3)cc2)c1 | n | n | n | n | n | 21.7
COc1ccc(S(=O)(=O)N2CCCN(S(=O)(=O)c3ccc(OC)c(C)c3)CC2)cc1C | x | n | x | x | n | 33
CCOC(=O)c1cnc(-n2nc(C)cc2C)nc1Nc1ccc(C)cc1 | x | x | n | x | x | x
O=c1c2cnn(-c3ccccc3)c2ncn1Cc1ccco1 | x | n | n | x | n | n
O=C(C1CCN(S(=O)(=O)c2cccc3cccnc23)CC1)N1CCn2c1nc1ccccc12 | n | n | n | n | n | n
O=C1CC(N(Cc2ccco2)C(=O)Nc2ccc(F)cc2)C(=O)N1c1ccc(F)cc1 (configuration not stated) | n | n | n | n | n | n
CCOC(CNC(=O)c1cccn2c(=O)c3cc(Cl)ccc3nc12)OCC | x | n | n | x | n | 38
O=C1CCn2nc(-c3ccc(Cl)cc3)cc2N1 | n | n | n | n | 17 | n
CC(C(=O)N1CCC(C(N)=O)CC1)N(c1ccc(Oc2ccccc2)cc1)S(C)(=O)=O (configuration not stated) | x | n | n | x | n | n
CCCOc1ccc(C(=O)NNC(=S)NC(=O)CC)cc1 | x | x | 68 | x | x | x
O=C(O)/C=C1\NC(=O)c2ccccc21 | x | x | n | n | x | x
CNc1nc(N(C)C)nc(N(C)C)n1 | x | n | x | x | n | n
CN(C1CCCCC1)S(=O)(=O)c1ccc2c(c1)c(=O)c(C(=O)N1CCc3ccccc3C1)cn2C | x | n | n | x | n | 5.9
SMILES | Jurkat tox 60K | Fibroblast inh | E coli WT exp | Ecoli tolC | HUVEC prolif 384 | H69AR inhibit
CCc1cccc(NC(=O)CSC2=NS(=O)(=O)c3ccccc32)c1 | x | 49.6 | n | x | n | 3.5
CC(C)c1[nH]nc2c1C(c1cccs1)C(C#N)=C(N)O2 (configuration not stated) | x | n | x | x | n | 39.8
CCC(=O)N(CCCN(C)C)c1nc(-c2cc(OC)ccc2OC)cs1 | n | n | n | n | n | n
CCOC(=O)N1CCC(NC(=O)c2ccc3c(c2)sc2nc(-c4cccc(OC)c4)cn23)CC1 | 35 | n | n | n | n | n
COc1cccc(-c2nc(NC(C)C)c3ccccc3n2)c1O | x | n | n | n | n | n
COC(=O)c1ccc(C(=O)OC)c(NS(C)(=O)=O)c1 | n | n | n | n | n | 1.4
O=C(Nc1ccc(N2CCN(C(=O)c3ccco3)CC2)cc1)c1ccccc1F | n | n | n | n | n | n
COc1cccc(-c2nn(-c3ccccc3)cc2C(=O)n2nnc3ccccc32)c1 | x | n | n | x | n | 19
CC1CC(C)CN(CCCNC(=O)c2ccc3c(c2)NC(=O)C(N2CCCCC2)S3)C1 (configuration not stated) | n | n | n | n | n | n

Bioassay records deposited in PubChem BioAssay by several laboratories.
